# Source: PubChem BioAssay
# NLRP3 yeast inh – blocks the NALP3 inflammasome reconstituted in yeast | 330,000 tested, 0.39% active | inhibition, % at 10 µM | Yeast reconstituted NLRP3/ASC/caspase-1, beta-gal luminescence, 24 h;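 active = inhibition of 50% or more; inactive = inhibition below 50%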
# Calb FLC – affects C. albicans growth with fluconazole. C. albicans CaCi-2 + fluconazole, Alamar Blue growth, 48 h. growth inhibition, % (test concentration not listed). 300,000 tested, 0.57% active. AID 1979;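 active = growth inhibition above about 58% in most replicates, limit read from the data, passing the limit was not always enough; inconclusive = exactly half the replicates above a set limit; inactive = most replicates below a set limit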;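 also: all wells also contain fluconazole at 8 µg/ml as a sub-toxic cotreatment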
# NALP1 yeast inh – blocks the NALP1 inflammasome reconstituted in yeast | S. cerevisiae NALP1/ASC/caspase-1 growth, X-gal OD620, 72 h | inhibition, % at 10 µM | 280,000 tested, 0.61% active | AID 2071; in the data active = inhibition mostly above about 24%, no sharp cut-off; inactive = mostly below about 32%
# ALR inh – human ALR oxidase inhibition via reduced H2O2 | purified ALR, DTT oxidation, H2O2 HRP-luminol luminescence | AID 485317 | 290,000 tested, 3.8% active | inhibition, % (no concentration beside the values);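 active = mean replicate inhibition above about 79%, with every replicate also reaching it, limit read from the data; inconclusive = only one of the two criteria met; inactive = mean below limit and not every replicate reaching it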
# Target sequence (P55789 whole entry, looked up): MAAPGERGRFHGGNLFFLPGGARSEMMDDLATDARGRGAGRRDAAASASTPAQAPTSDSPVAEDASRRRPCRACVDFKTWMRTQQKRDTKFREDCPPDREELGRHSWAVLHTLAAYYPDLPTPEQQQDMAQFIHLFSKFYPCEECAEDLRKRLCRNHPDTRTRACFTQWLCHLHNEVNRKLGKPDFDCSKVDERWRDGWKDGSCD
# UCH37 inh – human UCH37 deubiquitinating enzyme inhibition. Q9Y5K5. purified proteasome/UCH37, Ub-AMC cleavage fluorescence. inhibition, % (test concentration not listed). 330,000 tested, 0.33% active;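 active = mean inhibition over replicate wells above about 20%, limit read from the data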
# Target sequence (Q9Y5K5 whole entry, looked up): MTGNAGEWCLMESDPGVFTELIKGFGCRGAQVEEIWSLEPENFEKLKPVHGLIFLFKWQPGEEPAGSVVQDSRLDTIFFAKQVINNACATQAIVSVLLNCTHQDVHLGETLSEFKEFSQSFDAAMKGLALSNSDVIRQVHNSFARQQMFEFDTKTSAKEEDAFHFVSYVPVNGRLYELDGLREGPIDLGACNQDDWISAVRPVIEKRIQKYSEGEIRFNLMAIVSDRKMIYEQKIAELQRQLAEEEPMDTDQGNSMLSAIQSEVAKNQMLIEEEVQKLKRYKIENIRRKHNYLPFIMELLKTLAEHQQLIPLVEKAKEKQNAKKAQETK
#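 system = Proteasome-associated human UCH37 deubiquitinase | amount = 0.15 nM proteasome as dispensed | medium = pH 7.4 Tris-HCl (50 mM) with ovalbumin, ATP-MgCl2, DTT | incubation = 30 min preincubation with enzyme, 25 min cleavage at room temperature | detection = AMC fluorescence 355/460 nm | read-out basis = percent inhibition | controls = no-proteasome and no-compound wells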
# ATG4B inhibitor – inhibitors of human ATG4B cysteine protease; ATG4B cleavage of LC3-PLA2, NBD-HPC fluorescence, 1 h; inhibition, % at 8.33 µM; 340,000 tested, 0.51% active; AID 504462; in the data active = inhibition above about 40%
# A number is an active result; . = inactive; ? = inconclusive; / = not tested or not shown. This is a sample that favours compounds with a hit; in the whole collection about 4.8% have one here.
SMILES,NLRP3 yeast inh,Calb FLC,NALP1 yeast inh,ALR inh,UCH37 inh,ATG4B inhibitor
C[C@@H](OC(=O)N(C)Cc1ccccc1)[C@H]1O[C@]2(C)CCCC[C@H]1O2,.,/,/,.,30,.
O=C(O)COc1ccc(Nc2ccccc2)cc1,.,.,.,99,.,.
Cc1sc2nc(CSC(C)C(=O)Nc3cc(S(C)(=O)=O)ccc3Cl)[nH]c(=O)c2c1C (centres undefined),.,.,/,98.4,.,.
N#CC1=C(N)NC(=S)C(C(N)=O)C1c1ccccc1F (centres undefined),.,.,/,84,.,.
Cc1cnc(C(=O)Nc2ccc(C(=O)N3CCCCC3)cc2)cn1,.,?,.,100,.,.
COc1cc(OC)cc(C(=O)NNC(=O)c2ccc3ccccc3n2)c1,.,/,/,/,.,.
Cc1ccc(N2CCC(N3CCN(C)C(CCO)C3)CC2)cc1 (centres undefined),.,.,.,99,.,.
COc1cc(C(=O)NCC(=O)NN=Cc2cccnc2)cc(OC)c1OC,/,/,/,/,.,/
O=C(O)c1ccc(N2C(=O)CC(N3C(=O)/C(=C/c4ccc(Cl)cc4)SC3=S)C2=O)cc1 (centres undefined),.,.,.,99.5,.,.
Cc1nn(C)cc1C(=O)NNC(=S)Nc1ccccc1,.,.,.,88,.,.
Cc1ccc2nc(-c3ccccc3)cn2c1,.,.,.,.,.,.
CCOc1ccc(CNc2ccc3c(c2)nc(C)n3C)cc1,.,/,.,95.9,.,.
O=C(CSc1nc2[nH]ncc2c(=O)[nH]1)Nc1cccc(Cl)c1,.,.,/,.,.,.
CC(CC(=O)Nc1ccc(N(C)C)cc1)=NNC(=O)c1ccc(F)cc1,/,/,/,/,.,/
O=C(C(=O)N1CCN(c2ccccc2)CC1)c1c[nH]c2ccccc12,.,.,.,.,.,.
CCOc1cc(C(=O)NN=Cc2cn(-c3ccccc3)nc2-c2cc3ccccc3o2)cc(OCC)c1OCC,/,/,/,/,.,/
CC(C)n1cnc2cc(NCc3ccccc3O)ccc21,.,.,.,99,.,.
Cn1nc(-c2ccc(Cl)cc2)c2cc(C(=O)NCCN3CCOCC3)sc21,.,.,.,93.1,.,.
NC(=NO)c1ccccc1-n1cccc1,/,/,/,/,.,/
O=C(NN=Cc1ccc(OCC(=O)N2CCOCC2)cc1)c1ccccc1Cl,/,/,/,/,.,/
CC(=O)NN=C(C)CC(=O)Nc1cccc2c1CCCC2,/,/,/,/,.,/
Cc1ccccc1-n1c(C)cc(C=NNC(=O)c2ccc(CN3CCOCC3)cc2)c1C,/,/,/,/,.,/
Cc1ccc(NC(=O)C(CN(C)C)=NO)cc1,/,/,/,/,.,/
CCn1c(SCC(=O)Nc2ccc3[nH]c(=O)[nH]c3c2)nc2ccccc21,.,/,/,99,.,.
CSc1nc(/C=C2\C=Nc3ccccc32)c(O)n1C,.,.,.,85,/,.
SMILES,NLRP3 yeast inh,Calb FLC,NALP1 yeast inh,ALR inh,UCH37 inh,ATG4B inhibitor
NC(=S)NNC(=O)Nc1ccc(Cl)c(Cl)c1,.,.,.,94,/,.
Cc1ccc(S(=O)(=O)Nc2ccc(N3CCCCC3)cc2)cc1,.,.,.,98,.,.
N=c1c2c3c(sc2ncn1Cc1ccco1)CCCCC3,.,.,.,92.2,.,.
COc1ccccc1CCC(=O)Oc1ccccc1C#N,.,.,.,84.9,.,.
CN(C)c1cccc2c(/C=N/O)ccc(N(C)C)c12,.,.,.,89.4,/,.
COCCNC(=S)N(CCc1c(C)[nH]c2ccc(F)cc12)Cc1cccnc1,.,/,.,.,.,.
O=C(NNc1nc2cc3c(cc2s1)OCO3)c1cccc(F)c1,.,.,.,.,.,.
Cc1ccc(OCC(=O)NNc2c3ccccc3nc3ccccc23)cc1,.,.,.,96,.,.
O=C(Cn1cnc2c(nnn2Cc2ccccc2F)c1=O)N1CCN(c2ccccc2)CC1,.,.,.,.,.,.
CCN1/C(=C/c2ccc3cc(C)ccc3[n+]2CC)Sc2cc(C)ccc21,/,/,35.1,/,.,.
CCC(=O)Nc1sc2c(c1C(N)=O)CCC2,.,.,.,.,.,.
CC(Oc1ccc(Cl)cc1)C(=O)NNC(=S)NC(=O)c1ccco1 (centres undefined),.,?,.,98,.,.
NC(=Nc1nc2ccccc2o1)NC(=O)c1ccc([N+](=O)[O-])cc1,/,/,/,/,.,/
CCOP(=O)(OCC)C(C#N)=C1SCN(c2ccccc2)CS1,.,.,/,99.0,.,.
COc1cc2c(C#N)c(N3CCCC3)nc(N)c2c(N)n1,.,.,/,.,.,.
S=c1[nH]nc(-c2ccco2)n1N=C/C=C/c1ccccc1,/,/,/,/,.,/
CCN1C(=O)/C(=C2/SC(C)=C(C)N2CC)SC1=S,.,.,.,97,.,.
CC(O)C(=O)NN=Cc1cccc2ccccc12 (centres undefined),/,/,/,/,.,/
Cc1ccc(-n2c(=S)[nH]c3c(oc4ccccc43)c2=O)cc1,.,.,.,.,.,.
S=c1[nH]nc(-c2ccco2)n1N=Cc1c(Cl)cccc1Cl,/,/,/,/,.,/
CCCCCCCCC[n+]1cccc2c3ccccc3ccc21,.,.,.,.,.,.
CCOC(=O)c1ccc(NC(=S)Nc2ccc3[nH]c(=O)[nH]c3c2)cc1,.,.,.,80,.,.
O=C(Nc1ccc2c(c1)nc1n2CCOC1)c1ccccc1,.,.,.,/,.,.
CCOc1ccc(-n2c(C)cc(C(=O)CCl)c2C)cc1,.,91,.,/,.,.
C=CCNC(=O)CC1Nc2c3ccccc3nc(=S)n2C1=O (centres undefined),.,.,.,94.9,.,.
SMILES,NLRP3 yeast inh,Calb FLC,NALP1 yeast inh,ALR inh,UCH37 inh,ATG4B inhibitor
COc1ccc(S(=O)(=O)NCc2ccc3c(c2)cc(C)n3C)cc1,.,.,.,/,.,.
O=C(O)/C=C/c1ccc(S(=O)(=O)Nc2ccc(C(=O)NCC(=O)O)cc2)cc1,.,50.2,.,.,.,.
CCOC(=O)C1=C(C)NC(=O)NC1c1ccc(OCC(=O)Nc2ccccc2)c(OC)c1 (centres undefined),.,.,.,.,.,.
COc1cc(C=NNc2cc(=O)n(C)c(=O)n2C)ccc1O,/,/,/,/,.,/
NC(=O)c1c(NC(=O)CSc2nnc(Cc3ccccc3)n2Cc2ccco2)sc2c1CCC2,.,.,.,87.4,.,.
COc1ccccc1/C=N/Nc1cc(C)nc2ccc(C)cc12,.,.,.,99,/,.
COc1ccc(C=Nc2oc(C)c(C)c2C#N)c(OC)c1,/,/,/,/,.,/
CC(CC(=O)Nc1c(C)cc(C)cc1C)=NNC(=O)OC(C)(C)C,/,/,/,/,.,/
Cc1ccc(CNC(=O)CSc2nc3c(sc4ccccc43)c(=O)n2CCCN2CCCC2)cc1,.,.,.,99,.,.
CCOc1cc(C=NNC(=O)Cn2nc([N+](=O)[O-])cc2C)cc(Br)c1OCc1ccccc1F,/,/,/,/,.,/
COC(=O)COc1ccc(S(=O)(=O)NCCC2=CCCCC2)cc1,.,.,.,.,.,.
COC(=O)c1cccc(Nc2c3c(nc4ccccc24)CCC3)c1,.,.,.,/,.,.
Cc1ccc(NC(=O)CSCC(=O)N(C)CC(=O)Nc2cccc(F)c2)cc1,.,.,/,99,.,.
